Laboratory results as given in ChEMBL document CHEMBL1144850, “Combretastatin dinitrogen-substituted stilbene analogues as tubulin-binding and vascular-disrupting agents” (J Nat Prod, 2008).

What was measured:
NCI-H460 = assay: Cytotoxicity against human NCIH460 cells after 48 hrs by SRB assay; type: functional
How it was run: (§1)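 Cells grown in RPMI1640 with 5% fetal bovine serum were seeded and incubated 24 h, then exposed to serial dilutions for 48 h. Plates were fixed with trichloroacetic acid, stained with sulforhodamine B and read by plate reader. GI50 is the concentration giving a 50% reduction in net protein increase, calculated from optical density data.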

DU-145 = assay: Cytotoxicity against human DU145 cells after 48 hrs by SRB assay; type: functional; how it was run: as §1
MCF7 = assay: Cytotoxicity against human MCF7 cells after 48 hrs by SRB assay; type: functional; how it was run: as §1
KM-20L2 = assay: Cytotoxicity against human KM20L2 cells after 48 hrs by SRB assay; type: functional; how it was run: as §1
[1] = Inhibition of calf tubulin polymerization; design: species or system Bos taurus
How it was run: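 Tubulin purified from calf brain; polymerization followed turbidimetrically at 350 nm. IC50 obtained from the data by nonlinear regression.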

SF-268 = assay: Cytotoxicity against human SF268 cells after 48 hrs by SRB assay; type: functional; how it was run: as §1
BXPC-3 = assay: Cytotoxicity against human BXPC3 cells after 48 hrs by SRB assay; type: functional; how it was run: as §1
[2] = Cytotoxicity against mouse MHEC5-T cells after 5 days by MTT assay; type: functional, cell-based; conditions: 120 h
How it was run: (§2)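 Mouse heart endothelioma MHEC5-T cells exposed to serial dilutions of compound; viability read by MTT reduction after incubation at 37 °C for 1 h or 5 days exposure. IC50 = concentration reducing viability by 50% versus untreated control.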

Mus musculus [3] = assay: Reduction of blood flow to tumor in MHEC5-T xenografted SCID mouse at 10 mg/kg, ip after 24 hrs; type: functional; design: scale not given: the % may be the effect or the level left; conditions: route intraperitoneal
How it was run: (§3)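 SCID mice bearing flank MHEC5-T tumours (cultured cells injected into right flank), dosed ip at 10 or 100 mg/kg once tumours reached 300 mm3 without necrosis. At 24 h, diluted fluorescent microbeads (1:6 in saline) injected iv via tail vein; mice killed 3 min later. 8 µm cryosections of tumour and normal organs imaged by fluorescence microscopy; three sections from three tumours per group; vehicle controls.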

[4] = Cytotoxicity against mouse MHEC5-T cells after 1 hr by MTT assay; type: functional, cell-based; how it was run: as §2
Mus musculus [5] = assay: Reduction of blood flow to tumor in MHEC5-T xenografted SCID mouse at 100 mg/kg, ip after 24 hrs; type: functional; design: scale not given: the % may be the effect or the level left; conditions: route intraperitoneal; how it was run: as §3
P388 = assay: Growth inhibition of mouse P388 cells; type: functional; conditions: read-out: ED50 (the source's name)

SMILES | GI50 (NCI-H460; Homo sapiens, NCI-H460, 48 h) | GI50 (DU-145; Homo sapiens, DU-145, 48 h) | GI50 (MCF7; Homo sapiens, MCF7, 48 h) | GI50 (KM-20L2; Homo sapiens, KM-20L2, 48 h) | IC50 [1] | GI50 (SF-268; Homo sapiens, SF-268, 48 h) | GI50 (BXPC-3; Homo sapiens, BXPC-3, 48 h) | GI50 (NCI-H460) | GI50 (DU-145) | IC50 [2] | GI50 (MCF7) | GI50 (KM-20L2) | Activity (Mus musculus [3]) | GI50 (SF-268) | GI50 (BXPC-3) | IC50 [4] | Activity (Mus musculus [5]) | EC50 (P388)
COc1cc([N+](=O)[O-])c(/C=C\c2cc(OC)c(OC)c(OC)c2)cc1N | 2.5 µM | 3.3 µM | 2.6 µM | 3.5 µM | > 40 µM | 2.8 µM | 2.7 µM | – | – | – | – | – | – | – | – | – | – | –
COc1cc(/C=C\c2ccc(OC)c([N+](=O)[O-])c2[N+](=O)[O-])cc(OC)c1OC | 0.37 µM | 0.2 µM | 2.3 µM | 0.33 µM | > 40 µM | 2.5 µM | 2.1 µM | – | – | – | – | – | – | – | – | – | – | –
COc1cc([N+](=O)[O-])c(/C=C\c2cc(OC)c(OC)c(OC)c2)cc1[N+](=O)[O-] | 3.5 µM | 5.5 µM | 2.3 µM | 4.6 µM | > 40 µM | 2.8 µM | 3.6 µM | – | – | – | – | – | – | – | – | – | – | –
COc1cc(/C=C/c2cc([N+](=O)[O-])c(OC)c([N+](=O)[O-])c2)cc(OC)c1OC | > 10 µM | > 10 µM | > 10 µM | > 10 µM | > 40 µM | > 10 µM | > 10 µM | – | – | – | – | – | – | – | – | – | – | –
COc1ccc(/C=C\c2cc(OC)c(OC)c(OC)c2)c(N)c1N [listing 1 of 2 here] | – | – | – | – | 2.8 µM | – | – | 0.018 µM | 0.018 µM | 0.0043 µM | 0.0062 µM | 0.025 µM | 40% | 0.0083 µM | 0.0079 µM | 2.4 µM | – | –
COc1cc(N)c(/C=C\c2cc(OC)c(OC)c(OC)c2)cc1[N+](=O)[O-] | – | – | – | – | 31 µM | – | – | 3.6 µM | 3.6 µM | > 1.4 µM | 2.6 µM | 3.5 µM | 0% | 2.6 µM | 3.2 µM | 37.7 µM | 0% | –
COc1cc(/C=C/c2ccc(OC)c([N+](=O)[O-])c2[N+](=O)[O-])cc(OC)c1OC | > 10 µM | > 10 µM | > 10 µM | > 10 µM | > 40 µM | > 10 µM | > 10 µM | – | – | – | – | – | – | – | – | – | – | –
COc1cc([N+](=O)[O-])c(/C=C/c2cc(OC)c(OC)c(OC)c2)cc1[N+](=O)[O-] | > 10 µM | > 10 µM | 2.5 µM | > 10 µM | > 40 µM | 1.7 µM | > 10 µM | – | – | – | – | – | – | – | – | – | – | –
COc1cc(N)c(/C=C\c2cc(OC)c(OC)c(OC)c2)cc1[N+](=O)[O-].Cl | 4.3 µM | 3.5 µM | 1.5 µM | – | – | – | – | – | – | – | – | 0.98 µM | 0% | 1.2 µM | 1.2 µM | – | 13.7% | 6.6 µM
COc1cc(/C=C\c2cc(N)c(OC)c(N)c2)cc(OC)c1OC.Cl.Cl | – | – | – | – | > 40 µM | – | – | – | – | > 1.4 µM | – | – | 0% | – | – | > 44.8 µM | 6% | –
COc1cc(/C=C\c2cc([N+](=O)[O-])c(OC)c([N+](=O)[O-])c2)cc(OC)c1OC | 0.37 µM | 0.26 µM | 0.41 µM | 0.52 µM | 7.4 µM | 0.68 µM | 0.79 µM | – | – | – | – | – | – | – | – | – | – | –
COc1cc(/C=C\c2cc(NC(=O)[C@@H](N)CO)c(OC)c(NC(=O)[C@@H](N)CO)c2)cc(OC)c1OC | – | – | – | – | > 40 µM | – | – | – | – | – | – | – | – | – | – | – | – | –
COc1cc(/C=C\c2cc(N)c(OC)c(N)c2)cc(OC)c1OC | 2.4 µM | 2.1 µM | 1.5 µM | 1.1 µM | – | 1.5 µM | 1.5 µM | – | – | – | – | – | 3.1% | – | – | – | 4.6% | 5.2 µM
COc1ccc(/C=C\c2cc(OC)c(OC)c(OC)c2)c(N)c1N [listing 2 of 2 here] | 0.009 µM | 0.012 µM | 0.011 µM | 0.019 µM | 1.8 µM | 0.011 µM | 0.014 µM | – | – | – | – | – | – | – | – | – | – | –
COc1cc(N)c(/C=C\c2cc(OC)c(OC)c(OC)c2)cc1N | 0.38 µM | 0.33 µM | 0.61 µM | 0.44 µM | 14.1 µM | 0.55 µM | 1 µM | – | – | – | – | – | – | – | – | – | – | –
COc1cc(/C=C\c2ccc(OC)c(OP(=O)([O-])[O-])c2OP(=O)([O-])[O-])cc(OC)c1OC.[Na+].[Na+].[Na+].[Na+] | – | – | – | – | – | – | – | – | – | 0.0046 µM | – | – | 70% | – | – | 3.2 µM | 99% | < 0.01 µM
COc1ccc(/C=C\c2cc(OC)c(OC)c(OC)c2)cc1O [COMBRETASTATIN A4] | 0.0006 µM | 0.0008 µM | – | 0.34 µM | – | – | 0.39 µM | – | – | – | – | – | – | – | – | – | – | –
COc1ccc(/C=C\c2cc(OC)c(OC)c(OC)c2)c(O)c1O [COMBRETASTATIN A-1] | 0.74 µM | 0.17 µM | – | 0.061 µM | 1.9 µM | – | 4.4 µM | – | – | – | – | – | – | – | – | – | – | –
COc1ccc(/C=C\c2cc(OC)c(OC)c(OC)c2)cc1OP(=O)([O-])[O-].[Na+].[Na+] [FOSBRETABULIN DISODIUM] | – | – | – | – | – | – | – | – | – | 0.002 µM | – | – | 10% | – | – | 0.8 µM | 88% | 0.0004 µM
